Activity calls are given as the source filed them. The rule behind the calls is not given here.
Legend:
Format in all cases: functional
Rattus norvegicus [1] = assay: Maximum percent fall in Systolic blood pressure (SBP) was measured in anesthetized normotensive rat for 30 mins after intravenous (iv) injection at 0.3 mg/kg dose
Procedure, shortened: (§1)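 Male normotensive rats under anesthesia; compound given as iv bolus via tail vein. Blood pressure and heart rate recorded by pressure transducer coupled to polygraph. Systolic pressure followed for 30 min after injection; value is maximum percent fall in SBP, n = 4.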

Rattus norvegicus [2] = species on record: Rattus norvegicus; assay: Negative logarithm of the concentration causing a 100% inhibition of spontaneous mechanical activity in rat portal vein is determined in vitro
Procedure, shortened: (§2)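 Rat portal vein strips in buffer (pH 7.2) at 37 °C, gassed 5% CO2 in O2, under 0.5 g tension. Spontaneous contractions recorded isometrically by force-displacement transducer. Strips equilibrated 30 min, then compounds added cumulatively. Values are means of four independent experiments.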

Rattus norvegicus [3] = assay: Maximum percent fall in Systolic blood pressure (SBP) was measured in anesthetized normotensive rat for 30 mins after intravenous (iv) injection at 0.1 mg/kg dose; procedure, shortened: as §1
Rattus norvegicus [4] = assay: Maximum percent fall in Systolic blood pressure (SBP) was measured in anesthetized normotensive rat for 30 mins after intravenous (iv) injection at 3 mg/kg dose; procedure, shortened: as §1
Rattus norvegicus [5] = assay: Maximum percent fall in Systolic blood pressure (SBP) was measured in anesthetized normotensive rat for 30 mins after intravenous (iv) injection at 1 mg/kg dose; procedure, shortened: as §1
Rattus norvegicus [6] = species on record: Rattus norvegicus; assay: Negative logarithm of the concentration causing a 100% inhibition of spontaneous mechanical activity in rat portal vein is determined in vitro; No response; procedure, shortened: as §2
Rattus norvegicus [7] = assay: Maximum percent fall in Systolic blood pressure (SBP) was measured in anesthetized normotensive rat for 30 mins after intravenous (iv) injection at 0.03 mg/kg dose; procedure, shortened: as §1

| Compound | Decrease in SBP (Rattus norvegicus [1]) | pEC100 (Rattus norvegicus [2]) | Decrease in SBP (Rattus norvegicus [3]) | Decrease in SBP (Rattus norvegicus [4]) | Decrease in SBP (Rattus norvegicus [5]) | pEC100 (Rattus norvegicus [6]) | Decrease in SBP (Rattus norvegicus [7]) |
| --- | --- | --- | --- | --- | --- | --- | --- |
| CC(/N=C(\NC#N)Nc1cc[n+]([O-])cc1)C(C)(C)C (stereo unspecified) | 13% | 5 | – | – | – | – | – |
| Nc1ccc(N/C(S)=N/C2CC3CCC2CC3)cn1 (stereo unspecified) | 43% | 7 | 26% | – | – | – | – |
| CCCC/N=C(\S)Nc1cnccc1N | – | 3 | – | 13% | – | – | – |
| CC(C)(C)[C@H]1CC[C@@H](/N=C(\S)Nc2ccc(N)nc2)CC1 | – | – | – | – | 9% | inactive | – |
| C[C@@H]1[C@H](NC(=S)Nc2ccc(N)nc2)CC2C[C@@H]1C2(C)C | – | 5 | – | – | 16% | – | – |
| CC(N/C(=N\C#N)Nc1ccncc1)C(C)(C)C (stereo unspecified) [PINACIDIL ANHYDROUS] | 31% | 7 | 25% | – | – | – | – |
| CC(C)C/N=C(\S)Nc1ccc(N)nc1 | 12% | 4.7 | – | – | 23% | – | – |
| COc1ccc(N/C(S)=N/C(C)C(C)(C)C)cn1 (stereo unspecified) | – | 5 | – | 30% | 17% | – | – |
| N#CN/C(=N\C1CC2CCC1CC2)Nc1ccc(N)[n+]([O-])c1 (stereo unspecified) | 12% | 5 | – | – | 20% | – | – |
| Cc1ccc(N/C(S)=N/C(C)C(C)(C)C)cn1 (stereo unspecified) | 18% | 5.7 | – | – | 30% | – | – |
| CC(C)(C)/N=C(\NC#N)Nc1ccc(N)nc1 | 15% | 6 | – | – | 28% | – | – |
| CC(/N=C(\S)Nc1ccc(NN)nc1)C(C)(C)C (stereo unspecified) | – | 4 | – | 26% | – | – | – |
| CC1(C)CCC[C@H](/N=C(\S)Nc2ccc(N)nc2)C1 | – | 5 | – | – | 25% | – | – |
| CC(/N=C(\S)Nc1ccc(Nc2ccccc2)nc1)C(C)(C)C (stereo unspecified) | – | – | – | – | 5% | inactive | – |
| CC(/N=C(/NC#N)Nc1cccnc1)C(C)(C)C (stereo unspecified) | – | 7 | 37% | – | – | – | 26% |
| CNc1ccc(N/C(S)=N/C(C)C(C)(C)C)cn1 (stereo unspecified) | 8% | 5 | – | – | 25% | – | – |
| CC(/N=C(\NC#N)Nc1ccc(N)[n+]([O-])c1)C(C)(C)C (stereo unspecified) | 16% | 5.5 | – | – | 22% | – | – |
| CC(C)(C)C1CCCCC1/N=C(\S)Nc1ccc(N)nc1 (single isomer, unassigned) | – | 5 | – | – | 12% | – | – |
| CC1(C)CCCC[C@@H]1/N=C(\S)Nc1ccc(N)nc1 | – | 5.5 | – | – | 26% | – | – |
| Nc1cncc(N/C(S)=N/C2CCCCC2)c1 | – | 5 | – | 23% | 7% | – | – |
| CSc1ccc(N/C(S)=N/C(C)C(C)(C)C)cn1 (stereo unspecified) | 10% | 5 | – | – | – | – | – |
| CC(/N=C(\S)Nc1ccc(O)nc1)C(C)(C)C (stereo unspecified) | – | 4 | – | – | 7% | – | – |
| Nc1ccc(NC(=S)NC2C[C@H]3CC[C@@H]2C3)cn1 (single isomer, unassigned; 22g) | 34% | 7 | – | – | 22% | – | – |
| Nc1ccncc1/N=C(\S)NC1CCCCC1 | – | 5 | – | 27% | 22% | – | – |

| Compound | Decrease in SBP (Rattus norvegicus [1]) | pEC100 (Rattus norvegicus [2]) | Decrease in SBP (Rattus norvegicus [3]) | Decrease in SBP (Rattus norvegicus [4]) | Decrease in SBP (Rattus norvegicus [5]) | pEC100 (Rattus norvegicus [6]) | Decrease in SBP (Rattus norvegicus [7]) |
| --- | --- | --- | --- | --- | --- | --- | --- |
| N#CN=C(Nc1ccc(N)[n+]([O-])c1)N[C@@H]1C[C@H]2CC[C@@H]1C2 | – | 6 | – | – | 16% | – | – |
| CC(/N=C(\S)Nc1ccc(Cl)nc1)C(C)(C)C (stereo unspecified) | 27% | 5.7 | – | – | 41% | – | – |
| CCC(C)(C)/N=C(\S)Nc1ccc(N)nc1 | 15% | 5 | – | – | 31% | – | – |
| CC1(C)[C@@H]2CC[C@@]1(C)[C@H](NC(=S)Nc1ccc(N)nc1)C2 | – | 6.5 | 14% | – | 41% | – | – |
| CC1(C)[C@H]2CC[C@](C)(C2)[C@H]1NC(=S)Nc1ccc(N)nc1 | – | 5.5 | – | 39% | 29% | – | – |
| Nc1ccc(N/C(S)=N/[C@H]2CC3C=CC2C3)cn1 (stereo partly specified) | 32% | 7 | 24% | – | – | – | – |
| C[C@]12CC[C@H](CC1/N=C(\NC#N)Nc1ccc(N)nc1)C2 (stereo partly specified) | 33% | 7.5 | 26% | – | – | – | – |
| N#CN/C(=N\[C@H]1C[C@H]2CC[C@@H]1C2)Nc1ccc(N)nc1 | 32% | 6.5 | 25% | – | – | – | – |
| Nc1ncccc1/N=C(\S)NC1CCCCC1 | – | 4 | – | 21% | 9% | – | – |
| CC(/N=C(\S)Nc1ccc(-n2ccnc2)nc1)C(C)(C)C (stereo unspecified) | – | 3.7 | – | 11% | – | – | – |
| Nc1ccc(N/C(S)=N/C23CC4CC(CC(C4)C2)C3)cn1 | – | 6.5 | – | – | 24% | – | – |
| CC(/N=C(\S)Nc1ccc(NCCN)nc1)C(C)(C)C (stereo unspecified) | – | – | – | – | 3% | inactive | – |
| N#CN/C(=N\C1CC2CCC1CC2)Nc1ccc(N)nc1 (stereo unspecified) | 28% | 6 | 17% | – | – | – | – |
| C/N=C(\S)Nc1cnccc1N | – | – | – | 15% | – | inactive | – |
| CC(/N=C(\S)Nc1ccc(N2CCCCC2)nc1)C(C)(C)C (stereo unspecified) | – | – | – | – | 10% | inactive | – |
| Nc1ccc(N/C(S)=N/C2CCCCC2)cn1 | – | 5 | – | 35% | 26% | – | – |
| CC(C)(C)/N=C(\NC#N)Nc1ccc(N)[n+]([O-])c1 | – | 4.5 | – | 20% | 19% | – | – |
| Nc1ccc(NC(=S)NC2C[C@H]3CC[C@@H]2C3)cn1 (single isomer, unassigned; 22e) | 41% | 7 | 19% | – | – | – | – |
| CC(/N=C(\S)Nc1ccc(N)nc1)C(C)(C)C (stereo unspecified) | 29% | 6 | – | – | 32% | – | – |
| CC(/N=C(\S)Nc1ccc(C#N)nc1)C(C)(C)C (stereo unspecified) | 28% | 5.7 | 13% | – | – | – | – |
| C[C@]12CC[C@H](C[C@H]1NC(=S)Nc1ccc(N)nc1)C2 | 36% | 7 | 27% | – | – | – | – |
| C[C@]12CC[C@H](C[C@@H]1NC(=NC#N)Nc1ccc(N)[n+]([O-])c1)C2 | 18% | 6 | – | – | 31% | – | – |
| CC(/N=C(\NC#N)Nc1ccc(N)nc1)C(C)(C)C (stereo unspecified) | 24% | 6 | – | – | 30% | – | – |
| CC(/N=C(\S)Nc1ccc(C(N)=O)nc1)C(C)(C)C (stereo unspecified) | – | 5 | – | – | 9% | – | – |
